Shown are actives, neighbours in structure and some others; about 3% of the full set was active somewhere.
UBC13 polyUb = human UBC13 polyubiquitination inhibition. UBC13 polyubiquitin chain formation, TR-FRET. inhibition, % at 20 µM. 0.47% of 330,000 active. P61088; in the data active = inhibition above about 45%, passing the limit was not always enough
SENP6 block = SENP6 protease inhibition; Q9GZR1; 1.8% of 330,000 active; inhibition, % at 10 µM; Recombinant SENP6 catalytic domain, aminoluciferin luminescence;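 active = inhibition above about 50% at the single tested dose, limit read from the data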;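 also: plate controls were DMSO wells with enzyme for no effect and DMSO wells lacking enzyme for full effect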
SENP7 inh = blocks the human protease SENP7. Q9BQF6. recombinant SENP7, Z-RLRGG-aminoluciferin luminescence, 40 min. inhibition, % at 5 µM. 1.5% of 330,000 active. AID 434973;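 active = inhibition above about 50% at the single test dose, limit read from the data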;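 also: plate controls were DMSO with enzyme for no effect and no enzyme buffer wells for full effect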
Target sequence (Q9BQF6 706-1050 limits assumed): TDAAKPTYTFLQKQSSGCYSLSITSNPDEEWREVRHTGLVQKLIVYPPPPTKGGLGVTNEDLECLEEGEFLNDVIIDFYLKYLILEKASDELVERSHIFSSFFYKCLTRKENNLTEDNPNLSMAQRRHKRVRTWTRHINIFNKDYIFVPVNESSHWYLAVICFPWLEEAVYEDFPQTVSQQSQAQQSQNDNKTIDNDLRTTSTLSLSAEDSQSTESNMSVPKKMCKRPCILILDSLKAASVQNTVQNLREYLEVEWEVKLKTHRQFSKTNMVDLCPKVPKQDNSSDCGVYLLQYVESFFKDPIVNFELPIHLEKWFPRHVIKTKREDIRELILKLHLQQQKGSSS
Apaf-1 inh = blocks human Apaf-1 apoptosome activity | O14727 | reconstituted apoptosome caspase-3 activity, DEVD-Rh110 fluorescence | inhibition, % at 20 µM | 0.71% of 330,000 active; active = inhibition of at least 40% at 20 µM;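 also: plate controls were DMSO wells for no effect and DEVD-CHO caspase inhibitor wells for full effect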
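Material: biochemical Apaf-1 apoptosome reconstitution. Medium: Hepes buffer, pH 7.5. Also added: cytochrome c activation, bis-DEVD rhodamine 110 substrate. Timing: 30 min compound preincubation, 50 min activation, room temperature. Measured by: rhodamine 110 fluorescence at Ex 480/Em 540 nm.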
SENP8 block-1 = inhibitors of human SENP8 protease; Q96LD8; recombinant SENP8, Nedd8 substrate fluorescence; inhibition, % at 20 µM; 0.64% of 360,000 active; in the data active = inhibition mostly above about 40%, no sharp cut-off; inactive = mostly below about 27%
SENP8 block-2 = blocks the human protease SENP8. Q96LD8. purified SENP8, Z-RLRGG-aminoluciferin cleavage, luminescence. inhibition, % at 10 µM. 1.2% of 330,000 active. AID 2540; in the data active = inhibition above about 50%
SENP8 conf = human SENP8 inhibition, confirmed; shares compounds with SENP7 inh; AID 488912; inhibition, % at 12.5 µM; 40% of 6,200 active; Recombinant SENP8, Z-RLRGG-aminoluciferin luminescence, 60 min;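 active = mean inhibition across replicates above about 50%, limit read from the data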
SENP6 confirm = human SENP6 inhibition, confirmed; shares compounds with SENP7 inh; recombinant SENP6, Z-RLRGG-aminoluciferin luminescence; inhibition, % at 12.5 µM; 58% of 6,200 active
SENP7 conf = confirmation of human SENP7 protease inhibitors; inhibition, % at 12.5 µM; shares compounds with SENP7 inh; recombinant SENP7, Z-RLRGG-aminoluciferin luminescence, 40 min; 69% of 6,200 active; AID 488917
Casp3 select = inhibits human caspase-3 in SENP selectivity test; shares compounds with SENP7 inh; purified caspase-3, Z-DEVD-aminoluciferin luminescence, 60 min; inhibition, % at 12.5 µM; 60% of 6,200 active; AID 488918;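 active = mean inhibition above about 50%, limit read from the data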;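 also: plate controls were enzyme with DMSO for no effect and wells without caspase-3 for full effect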
Target sequence (P42574 28-227 limits assumed): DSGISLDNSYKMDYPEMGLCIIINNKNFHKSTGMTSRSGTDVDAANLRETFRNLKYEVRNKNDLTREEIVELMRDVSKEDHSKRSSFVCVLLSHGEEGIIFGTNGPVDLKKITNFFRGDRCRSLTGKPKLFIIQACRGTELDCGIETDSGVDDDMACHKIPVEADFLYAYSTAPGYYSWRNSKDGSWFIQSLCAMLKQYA
SENP luc ctr = luminescence interference (SENP counter-screen). 39% of 6,200 active. shares compounds with SENP7 inh. AID 488919. Pre-incubated SENP8/Z-RLRGG-aminoluciferin, luciferase luminescence interference. inhibition, % at 12.5 µM;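 active = mean inhibition above about 50% when retested at one dose, limit read from the data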;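 also: plate controls were DMSO wells with completed reaction for no effect and substrate without enzyme for full effect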
The depositor's hits bear a star.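 The calls were made as follows, unless noted: active = mean inhibition above about 50% in the one-dose retest (limit read from the data); inactive = the rest.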

What do the screens show for `O=C(Nc1ccccn1)c1ccc(Cl)s1`?
UBC13 polyUb: 1; SENP6 block: 60*; SENP7 inh: 66*; Apaf-1 inh: 10; SENP8 block-1: 6; SENP8 block-2: 26; SENP8 conf: 30; SENP6 confirm: 38; SENP7 conf: 78*; Casp3 select: 74*; SENP luc ctr: 56*

What do the screens show for `COc1ccc(-c2cc3c(o2)CCCC3OCCN2CCOCC2)cc1` (stereo not given)?
SENP8 block-1: -234

Results for Cc1cccc(NC(=O)COc2ccc3c(c2)CCC3)n1 ?
UBC13 polyUb: -2; SENP6 block: 61*; SENP7 inh: 51*; Apaf-1 inh: 9; SENP8 block-1: 12; SENP8 block-2: 29; SENP8 conf: 56*; SENP6 confirm: 56*; SENP7 conf: 84*; Casp3 select: 60*; SENP luc ctr: 46

Results for N/C(=N\OC(=O)c1ccccc1)C(Cc1ccccc1)C(=O)NOC(=O)c1ccccc1 (stereo not given) ?
SENP8 block-1: -24

How did Cc1sc(NC(=O)c2ccccc2)c(C#N)c1-c1ccccc1 do in these assays?
UBC13 polyUb: 19; SENP6 block: 62*; SENP7 inh: -5; Apaf-1 inh: 12; SENP8 block-1: -3; SENP8 block-2: 25; SENP8 conf: 6; SENP6 confirm: -7; SENP7 conf: 29; Casp3 select: 16; SENP luc ctr: 1

How did CNC[C@@H]1Oc2ccc(NC(=O)Nc3ccccc3)cc2C(=O)N([C@@H](C)CO)C[C@H]1C do in these assays?
UBC13 polyUb: 16; SENP6 block: 11; SENP7 inh: 3; Apaf-1 inh: 12; SENP8 block-1: 18; SENP8 block-2: 0

How did CC(C)Oc1cccc(C(=O)Nc2nnc([C@@H]3C[C@H](O)[C@@H](CO)O3)s2)c1 do in these assays?
SENP8 block-1: -2

How did COc1ccc(NC(=O)/C(=C/c2ccc3c(c2)OCO3)NC(C)=O)cc1 do in these assays?
UBC13 polyUb: 4; SENP6 block: 1; SENP7 inh: 9; Apaf-1 inh: -5; SENP8 block-1: 5; SENP8 block-2: 1

What do the screens show for `O=C(Nc1nc2ccccc2s1)c1ccc2sc([C@H]3C[C@H](O)[C@@H](CO)O3)nc2c1`?
SENP8 block-1: -210

Results for CC1CCCC(C)N1C(=O)CSc1nc(N)c(-c2ccccc2)c(=O)[nH]1 (stereo not given) ?
UBC13 polyUb: -6; SENP6 block: 7; SENP7 inh: 87*; Apaf-1 inh: -17; SENP8 block-1: 7; SENP8 block-2: 7; SENP8 conf: 4; SENP6 confirm: 4; SENP7 conf: 1; Casp3 select: 1; SENP luc ctr: 1

What do the screens show for `CC1(C(=O)Nc2ccc3ccccc3c2)CCC(=O)N1CCCn1ccnc1` (stereo not given)?
SENP8 block-1: 23

Results for CC(=O)Nc1ccc(-c2ccnc3c2CC(C(=O)Nc2cccc(N(C)C)c2)O3)cc1 (stereo not given) ?
SENP8 block-1: 9

How did CC(C)c1ccc(C(=O)Nc2cccnc2)cc1 do in these assays?
UBC13 polyUb: -4; SENP6 block: 73*; SENP7 inh: 71*; Apaf-1 inh: -1; SENP8 block-1: 28; SENP8 block-2: 36; SENP8 conf: 62*; SENP6 confirm: 58*; SENP7 conf: 88*; Casp3 select: 79*; SENP luc ctr: 32

Results for COc1ccc(/C(N)=N/OC(=O)c2ccc3c(c2)OCO3)cc1 ?
UBC13 polyUb: 5; SENP6 block: 50; SENP7 inh: 68*; Apaf-1 inh: -6; SENP8 block-1: 16; SENP8 block-2: 28; SENP8 conf: 9; SENP6 confirm: 25; SENP7 conf: 31; Casp3 select: 30; SENP luc ctr: 4

How did COc1ccc(NS(=O)(=O)c2cc(NC(=O)C(CC(C)C)NC(N)=O)ccc2N2CCOCC2)cc1 (stereo not given) do in these assays?
SENP8 block-1: 5

Results for CC(/C=N/N1CCN(c2ccccc2)CC1)=C\c1ccco1 ?
UBC13 polyUb: -10; SENP6 block: 96*; SENP7 inh: 98*; Apaf-1 inh: -8; SENP8 block-1: 16; SENP8 block-2: 95*; SENP8 conf: 10; SENP6 confirm: 87*; SENP7 conf: 91*; Casp3 select: 71*; SENP luc ctr: 17

How did COc1ccc(C(O)c2nc(-c3ccccc3)cs2)cc1 (stereo not given) do in these assays?
SENP8 block-1: 8

How did CN(C(=O)c1ccc(-c2ccccc2)cc1)C1CCCCC1 do in these assays?
UBC13 polyUb: -1; SENP6 block: 61*; SENP7 inh: 29; Apaf-1 inh: 16; SENP8 block-1: 7; SENP8 block-2: 37; SENP8 conf: 14; SENP6 confirm: 20; SENP7 conf: 30; Casp3 select: 22; SENP luc ctr: 4

How did CC(C)c1ccc(OCc2nc(-c3ccccn3)no2)c(Br)c1 do in these assays?
UBC13 polyUb: 10; SENP6 block: 85*; SENP7 inh: 69*; Apaf-1 inh: 17; SENP8 block-1: 29; SENP8 block-2: 67*; SENP8 conf: 74*; SENP6 confirm: 82*; SENP7 conf: 93*; Casp3 select: 63*; SENP luc ctr: 70*

How did N#CC1=C(N)Oc2c(ccc3ccccc23)C1c1ccsc1 (stereo not given) do in these assays?
UBC13 polyUb: -10; SENP6 block: 62*; SENP7 inh: 16; Apaf-1 inh: 29; SENP8 block-1: -115; SENP8 block-2: 9; SENP8 conf: -21; SENP6 confirm: -18; SENP7 conf: -7; Casp3 select: -8; SENP luc ctr: -1

What do the screens show for `CSc1cccc(NC(=O)C(=O)NCc2ccccc2)c1`?
UBC13 polyUb: -5; SENP6 block: -14; SENP7 inh: -2; Apaf-1 inh: -26; SENP8 block-1: 21; SENP8 block-2: -3

What do the screens show for `Cc1ccc2sc(N(CCCN(C)C)C(=O)c3ccc(S(=O)(=O)N4CCc5ccccc5C4)cc3)nc2c1C`?
UBC13 polyUb: 24; SENP6 block: -8; SENP7 inh: -12; Apaf-1 inh: 33; SENP8 block-1: 6; SENP8 block-2: 0

Bioassay records as filed in PubChem BioAssay.
